The source made the active and inactive calls.
How the values were obtained:
[1] = molecular target: T1, Splicing factor 3B subunit 3 (Homo sapiens) (UniProt Q15393); test: Binding affinity to SF3B3 in human Jurkat cells at 150 uM followed by UV irradiation for 30 mins with Wood's glass filtered medium pressure mercury arc light after cell lysis measured after denaturing wash by SDS-PAGE based pull down assay
T1 sequence (whole entry): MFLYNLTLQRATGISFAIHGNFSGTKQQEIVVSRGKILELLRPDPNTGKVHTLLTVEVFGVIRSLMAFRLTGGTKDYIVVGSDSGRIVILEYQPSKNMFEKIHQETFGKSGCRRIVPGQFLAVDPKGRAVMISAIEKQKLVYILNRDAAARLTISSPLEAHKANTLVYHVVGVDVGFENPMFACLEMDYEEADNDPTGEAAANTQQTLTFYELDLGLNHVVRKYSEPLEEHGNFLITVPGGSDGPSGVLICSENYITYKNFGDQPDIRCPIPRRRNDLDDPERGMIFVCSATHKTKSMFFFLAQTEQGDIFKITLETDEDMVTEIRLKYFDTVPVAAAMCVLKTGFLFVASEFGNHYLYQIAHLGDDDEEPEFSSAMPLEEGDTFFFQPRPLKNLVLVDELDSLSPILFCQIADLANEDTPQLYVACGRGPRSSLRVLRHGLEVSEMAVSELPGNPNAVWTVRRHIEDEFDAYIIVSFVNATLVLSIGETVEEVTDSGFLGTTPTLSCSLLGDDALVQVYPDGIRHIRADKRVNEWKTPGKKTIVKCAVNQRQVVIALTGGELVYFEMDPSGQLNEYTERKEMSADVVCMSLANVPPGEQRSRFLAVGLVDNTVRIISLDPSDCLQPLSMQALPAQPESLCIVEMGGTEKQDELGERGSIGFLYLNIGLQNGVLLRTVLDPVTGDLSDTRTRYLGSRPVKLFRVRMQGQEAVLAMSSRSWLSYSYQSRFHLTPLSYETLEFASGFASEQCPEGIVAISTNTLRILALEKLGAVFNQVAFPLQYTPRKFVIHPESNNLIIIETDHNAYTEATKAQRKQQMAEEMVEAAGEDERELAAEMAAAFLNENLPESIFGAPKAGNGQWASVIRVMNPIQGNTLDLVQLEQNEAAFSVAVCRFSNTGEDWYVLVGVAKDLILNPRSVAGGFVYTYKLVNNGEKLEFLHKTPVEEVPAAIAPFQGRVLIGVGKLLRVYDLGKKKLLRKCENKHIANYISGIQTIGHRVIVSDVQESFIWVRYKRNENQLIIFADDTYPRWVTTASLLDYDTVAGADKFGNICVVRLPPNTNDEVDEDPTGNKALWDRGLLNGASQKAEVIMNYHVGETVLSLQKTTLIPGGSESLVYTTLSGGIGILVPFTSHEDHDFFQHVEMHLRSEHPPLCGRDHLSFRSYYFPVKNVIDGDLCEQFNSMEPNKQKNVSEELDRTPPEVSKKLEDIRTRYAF
Procedure, shortened: (§1)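 Jurkat cells were grown in RPMI with 10% FBS (about 15×10^6 cells) and treated 2 h with 150 μM BioQ in 3% aqueous DMSO. They were heat-shocked at 43 °C for 30 min, recovered 1 h at 37 °C, and UV-irradiated (320–400 nm, peak 365 nm, 30 min, 4 °C) before or after sonication lysis. Streptavidin-agarose capture ran 1 h. Beads were washed ≥3× with lysis buffer or 2% SDS Tris pH 7.4, boiled, run on 12% SDS-PAGE and silver-stained.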

[2] = molecular target: T2, Ubiquitin-like modifier-activating enzyme 1 (Homo sapiens) (UniProt P22314); test: Binding affinity to UBA1 in human Jurkat cells at 150 uM followed by UV irradiation for 30 mins with Wood's glass filtered medium pressure mercury arc light prior to cell lysis measured after denaturing wash by LC-MS/MS based pull down assay
T2 sequence (whole entry): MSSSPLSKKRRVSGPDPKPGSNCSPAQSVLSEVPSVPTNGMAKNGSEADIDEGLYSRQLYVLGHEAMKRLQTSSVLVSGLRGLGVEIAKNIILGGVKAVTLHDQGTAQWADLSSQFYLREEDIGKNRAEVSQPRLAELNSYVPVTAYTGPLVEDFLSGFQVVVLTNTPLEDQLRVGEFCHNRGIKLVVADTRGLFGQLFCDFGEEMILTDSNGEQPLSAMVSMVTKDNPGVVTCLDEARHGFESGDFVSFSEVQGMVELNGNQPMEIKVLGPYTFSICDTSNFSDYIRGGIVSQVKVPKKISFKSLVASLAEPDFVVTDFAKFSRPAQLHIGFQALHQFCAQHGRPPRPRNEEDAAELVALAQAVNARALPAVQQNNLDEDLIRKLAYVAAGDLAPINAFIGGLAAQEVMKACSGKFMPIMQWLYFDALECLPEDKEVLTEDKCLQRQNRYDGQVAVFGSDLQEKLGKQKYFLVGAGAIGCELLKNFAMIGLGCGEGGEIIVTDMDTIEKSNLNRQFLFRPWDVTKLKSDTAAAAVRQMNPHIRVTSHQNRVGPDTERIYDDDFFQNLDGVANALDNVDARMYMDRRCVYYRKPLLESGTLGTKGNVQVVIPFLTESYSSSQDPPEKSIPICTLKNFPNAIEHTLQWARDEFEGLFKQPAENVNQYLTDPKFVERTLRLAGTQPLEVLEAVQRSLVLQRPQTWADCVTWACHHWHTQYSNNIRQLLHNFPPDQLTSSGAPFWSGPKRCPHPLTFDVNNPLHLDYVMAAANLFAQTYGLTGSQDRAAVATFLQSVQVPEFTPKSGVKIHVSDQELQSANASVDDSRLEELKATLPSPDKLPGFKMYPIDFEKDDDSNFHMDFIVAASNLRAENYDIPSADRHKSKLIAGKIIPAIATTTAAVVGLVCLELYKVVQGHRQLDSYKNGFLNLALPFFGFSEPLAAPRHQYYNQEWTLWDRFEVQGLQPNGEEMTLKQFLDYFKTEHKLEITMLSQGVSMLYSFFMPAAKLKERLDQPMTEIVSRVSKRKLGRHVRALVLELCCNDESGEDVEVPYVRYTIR
Procedure, shortened: (§2)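 Silver-stained bands from cells irradiated before lysis were excised, destained, reduced with 10 mM DTT, alkylated with 50 mM iodoacetamide and digested with trypsin overnight. Peptides were extracted in 1% TFA/50% acetonitrile. Nano-C18 LC used a 2–50% acetonitrile gradient with 0.1% formic acid over 50 min at 260 nL/min, followed by MS/MS identification.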

[3] = molecular target: RuvB-like 2 (Homo sapiens) (UniProt Q9Y230); test: Binding affinity to RUVBL2 in human Jurkat cells at 150 uM followed by UV irradiation for 30 mins with Wood's glass filtered medium pressure mercury arc light after cell lysis measured after denaturing wash by SDS-PAGE based pull down assay; procedure, shortened: as §1
[4] = molecular target: Heat shock protein HSP 90-alpha (Homo sapiens) (UniProt P07900); test: Binding affinity to HSP90AA1 in human Jurkat cells at 150 uM followed by UV irradiation for 30 mins with Wood's glass filtered medium pressure mercury arc light prior to cell lysis measured after denaturing wash by LC-MS/MS based pull down assay; procedure, shortened: as §2

Measured: Activity

RuvB-like 2 (Homo sapiens), sequence (Q9Y230 whole entry): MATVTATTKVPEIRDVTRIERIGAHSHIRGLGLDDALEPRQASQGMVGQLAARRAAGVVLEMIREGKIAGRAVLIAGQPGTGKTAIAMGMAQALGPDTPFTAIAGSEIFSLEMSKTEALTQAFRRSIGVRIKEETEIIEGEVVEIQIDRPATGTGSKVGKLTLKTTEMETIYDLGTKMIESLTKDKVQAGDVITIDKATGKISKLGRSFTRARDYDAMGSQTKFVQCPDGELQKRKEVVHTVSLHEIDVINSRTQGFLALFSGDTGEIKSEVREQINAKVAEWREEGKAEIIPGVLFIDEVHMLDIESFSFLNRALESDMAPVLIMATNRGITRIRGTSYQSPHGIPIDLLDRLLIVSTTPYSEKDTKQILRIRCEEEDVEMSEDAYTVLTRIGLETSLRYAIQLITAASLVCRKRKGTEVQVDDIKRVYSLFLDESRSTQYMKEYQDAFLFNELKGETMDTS

O=C(CCCC[C@@H]1SC[C@@H]2NC(=O)N[C@@H]21)NCCOCCOCCNC(=O)COc1cc(O)c2c(=O)c(O)c(-c3ccc(O)c(O)c3)oc2c1
active: [1] | [2] | [3] | [4]
